Measured values reported in ChEMBL document CHEMBL2401667, “Synthesis of N-substituted acyclic β-amino acids and their investigation as GABA uptake inhibitors” (Eur J Med Chem, 2013).

Assays:
[1] = molecular target: Sodium- and chloride-dependent GABA transporter 1 (Homo sapiens, UniProt P30531); assay: Inhibition of GABA uptake at GAT-1 (unknown origin)
GABA transporter 2 = molecular target: T1, GABA transporter 2 (Mus musculus, UniProt P31651); assay: Inhibition of GABA uptake at murine BGT-1 expressed in HEK293 cells; format: cell-based
T1 sequence (P31651 whole entry): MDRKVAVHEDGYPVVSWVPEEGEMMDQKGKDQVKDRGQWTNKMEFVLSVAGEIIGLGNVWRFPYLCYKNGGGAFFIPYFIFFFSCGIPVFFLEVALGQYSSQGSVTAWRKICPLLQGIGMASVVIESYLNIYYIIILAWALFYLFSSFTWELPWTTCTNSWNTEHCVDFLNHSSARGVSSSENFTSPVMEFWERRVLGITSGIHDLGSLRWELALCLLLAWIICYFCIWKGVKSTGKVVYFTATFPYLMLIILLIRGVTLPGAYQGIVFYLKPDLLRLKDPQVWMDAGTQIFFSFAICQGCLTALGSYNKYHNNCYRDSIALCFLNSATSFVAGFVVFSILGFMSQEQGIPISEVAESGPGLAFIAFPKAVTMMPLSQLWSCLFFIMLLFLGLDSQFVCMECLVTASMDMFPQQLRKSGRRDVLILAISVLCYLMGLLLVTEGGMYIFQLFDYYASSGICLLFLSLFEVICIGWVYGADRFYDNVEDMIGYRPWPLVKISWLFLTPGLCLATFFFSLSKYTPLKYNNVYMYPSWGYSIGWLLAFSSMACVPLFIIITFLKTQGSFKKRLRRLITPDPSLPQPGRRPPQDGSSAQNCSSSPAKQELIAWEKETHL

[2] = molecular target: Sodium- and chloride-dependent GABA transporter 1 (Mus musculus, UniProt P31648); assay: Inhibition of GABA uptake at murine GAT-1 expressed in HEK293 cells; format: cell-based
[3] = Inhibition of GABA uptake at GAT-3 in porcine brain stem P2C fraction; design: species or system Sus scrofa
Outline: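 Uptake assay on a P2C membrane preparation from porcine brainstem, which predominantly addresses the GAT3 subtype.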

[4] = Inhibition of GABA uptake at GAT-1 in porcine frontal cortex P2B fraction; format: tissue-based, Sus scrofa
Outline: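 Uptake assay on a P2B membrane preparation from porcine frontal cortex, which predominantly addresses the GAT1 subtype.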

[5] = molecular target: T2, GABA transporter 2 (Mus musculus) (UniProt P31651); assay: Remaining GABA uptake at murine BGT-1 expressed in HEK293 cells at 100 uM relative to control
T2 sequence (whole entry): T1 sequence (P31651 whole entry)

[6] = molecular target: T3, GABA transporter 3 (Mus musculus) (UniProt P31649); assay: Remaining GABA uptake at murine GAT-2 expressed in HEK293 cells at 100 uM relative to control
T3 sequence (whole entry): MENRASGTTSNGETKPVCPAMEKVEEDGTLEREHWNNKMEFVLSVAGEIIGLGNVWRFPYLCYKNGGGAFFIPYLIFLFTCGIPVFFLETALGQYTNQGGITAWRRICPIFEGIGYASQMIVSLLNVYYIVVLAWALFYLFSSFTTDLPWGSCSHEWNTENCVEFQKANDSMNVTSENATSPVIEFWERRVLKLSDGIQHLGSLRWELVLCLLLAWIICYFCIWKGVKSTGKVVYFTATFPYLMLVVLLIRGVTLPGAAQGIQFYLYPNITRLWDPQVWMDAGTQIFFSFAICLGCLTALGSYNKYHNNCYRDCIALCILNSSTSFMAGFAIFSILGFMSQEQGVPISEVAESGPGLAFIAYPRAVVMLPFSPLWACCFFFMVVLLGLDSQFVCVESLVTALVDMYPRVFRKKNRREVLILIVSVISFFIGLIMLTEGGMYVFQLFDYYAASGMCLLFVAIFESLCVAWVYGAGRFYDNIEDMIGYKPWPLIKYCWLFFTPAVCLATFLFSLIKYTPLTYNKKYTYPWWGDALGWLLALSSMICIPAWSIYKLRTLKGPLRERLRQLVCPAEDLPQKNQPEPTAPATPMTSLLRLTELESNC

GABA transporter 4 = molecular target: T4, GABA transporter 4 (Mus musculus, UniProt P31650); assay: Inhibition of GABA uptake at murine GAT-3 expressed in HEK293 cells; format: cell-based
T4 sequence (P31650 whole entry): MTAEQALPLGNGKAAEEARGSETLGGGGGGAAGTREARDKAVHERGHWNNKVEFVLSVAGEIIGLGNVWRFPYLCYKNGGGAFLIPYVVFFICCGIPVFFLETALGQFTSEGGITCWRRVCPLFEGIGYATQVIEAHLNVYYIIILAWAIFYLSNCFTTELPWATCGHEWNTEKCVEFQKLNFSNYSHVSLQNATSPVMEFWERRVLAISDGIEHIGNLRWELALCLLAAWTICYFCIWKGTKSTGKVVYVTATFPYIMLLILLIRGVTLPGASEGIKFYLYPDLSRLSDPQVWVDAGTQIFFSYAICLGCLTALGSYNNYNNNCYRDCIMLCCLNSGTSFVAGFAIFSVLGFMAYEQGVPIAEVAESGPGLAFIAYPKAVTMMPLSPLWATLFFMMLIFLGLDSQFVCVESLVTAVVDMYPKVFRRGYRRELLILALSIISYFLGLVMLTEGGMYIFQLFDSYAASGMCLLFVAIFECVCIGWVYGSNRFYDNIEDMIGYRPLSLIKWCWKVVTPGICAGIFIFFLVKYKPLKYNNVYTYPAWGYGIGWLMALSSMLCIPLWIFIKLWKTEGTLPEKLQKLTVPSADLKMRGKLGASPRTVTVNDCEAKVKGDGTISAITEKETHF

[7] = molecular target: Sodium- and chloride-dependent GABA transporter 1 (Mus musculus) (UniProt P31648); assay: Remaining GABA uptake at murine GAT-1 expressed in HEK293 cells at 100 uM relative to control
GABA transporter 3 = molecular target: T5, GABA transporter 3 (Mus musculus, UniProt P31649); assay: Inhibition of GABA uptake at murine GAT-2 expressed in HEK293 cells; format: cell-based
T5 sequence (P31649 whole entry): T3 sequence (whole entry)

[8] = molecular target: T2, GABA transporter 2 (Mus musculus); assay: Remaining GABA uptake at murine BGT-1 expressed in HEK293 cells at 1 mM relative to control

Sodium- and chloride-dependent GABA transporter 1 (Homo sapiens, UniProt P30531), sequence (P30531 whole entry): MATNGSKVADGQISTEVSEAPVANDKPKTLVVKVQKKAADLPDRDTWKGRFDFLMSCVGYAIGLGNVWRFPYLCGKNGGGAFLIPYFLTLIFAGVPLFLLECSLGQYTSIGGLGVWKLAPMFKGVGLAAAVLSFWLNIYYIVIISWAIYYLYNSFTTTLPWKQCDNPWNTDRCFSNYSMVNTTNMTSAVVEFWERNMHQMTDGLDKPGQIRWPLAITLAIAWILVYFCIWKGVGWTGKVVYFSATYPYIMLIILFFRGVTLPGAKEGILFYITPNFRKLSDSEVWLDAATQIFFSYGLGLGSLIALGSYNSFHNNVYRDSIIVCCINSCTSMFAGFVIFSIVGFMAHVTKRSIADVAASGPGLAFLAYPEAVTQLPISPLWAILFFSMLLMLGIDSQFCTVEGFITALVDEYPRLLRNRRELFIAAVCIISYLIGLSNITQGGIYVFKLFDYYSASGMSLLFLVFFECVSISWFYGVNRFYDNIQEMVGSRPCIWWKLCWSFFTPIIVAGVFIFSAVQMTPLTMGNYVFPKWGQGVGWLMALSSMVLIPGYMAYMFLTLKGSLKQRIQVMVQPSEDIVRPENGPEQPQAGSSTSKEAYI

Row | IC50 [2] | remaining GABA uptake [5] | remaining GABA uptake [6] | IC50 (GABA transporter 4) | Structure (SMILES) | other results
1 |  |  |  |  | O=C(O)[C@@H]1CCCN(CCOCCN2c3ccccc3CCc3ccccc32)C1 | IC50 [1]: 39.8 µM
2 |  |  |  |  | O=C(O)[C@@H]1CCCN(CCOCCN2c3ccccc3Sc3ccccc32)C1 | IC50 [1]: 0.309 µM
3 |  |  |  |  | O=C(O)[C@@H]1CCCN(CCOCCN2c3ccccc3C=Cc3ccccc32)C1 | IC50 [1]: 0.646 µM
4 |  |  |  |  | Cl.O=C(O)CCNCCC=C(c1ccccc1)c1ccccc1 | pIC50 [3]: 3.36; pIC50 [4]: 3.94
5 | 20.4 µM | 85% | 55% |  | O=C(O)CCNCCOCCN1c2ccccc2CCc2ccccc21 | 
6 | 35.5 µM | 88% | 50% |  | O=C(O)CCNCCOCCN1c2ccccc2Sc2ccccc21 | 
7 |  | 55% | 40% | 42.7 µM | COc1ccc(C(OCCNCCC(=O)O)(c2ccc(OC)cc2)c2ccc(OC)cc2)cc1 | remaining GABA uptake [7]: 57%
8 |  |  |  |  | COc1ccc(C(OCCN2CCC[C@H](C(=O)O)C2)(c2ccc(OC)cc2)c2ccc(OC)cc2)cc1 | IC50 (GABA transporter 2): 30.9 µM
9 |  | 47% | 94% |  | COc1ccc(C(/C=C/CNCCC(=O)O)(c2ccc(OC)cc2)c2ccc(OC)cc2)cc1 | remaining GABA uptake [7]: 77%
10 |  | 85% | 87% |  | O=C(O)CCNCCOCCN1c2ccccc2C=Cc2ccccc21 | remaining GABA uptake [7]: 56%
11 | 50.1 µM |  |  | 83.2 µM | CC(N)CC(=O)O (racemic) | IC50 (GABA transporter 3): 46.8 µM; IC50 (GABA transporter 2): 813 µM
12 | 4.57 µM | 86% | 82% |  | CC(CC(=O)O)NCCC=C(c1ccccc1)c1ccccc1 (racemic) | 
13 | 13.2 µM |  |  | 339 µM | CC(CC(=O)O)NCCOCCN1c2ccccc2CCc2ccccc21 (racemic) | IC50 (GABA transporter 3): 214 µM; remaining GABA uptake [8]: 69%
14 | 17.4 µM | 82% | 84% |  | CC(CC(=O)O)NCCOCCN1c2ccccc2C=Cc2ccccc21 (racemic) | 
15 |  | 73% | 48% | 33.9 µM | COc1ccc(C(OCCNC(C)CC(=O)O)(c2ccc(OC)cc2)c2ccc(OC)cc2)cc1 (racemic) | remaining GABA uptake [7]: 114%
16 |  | 47% |  | 60.3 µM | COc1ccc(C(/C=C/CNC(C)CC(=O)O)(c2ccc(OC)cc2)c2ccc(OC)cc2)cc1 (racemic) | IC50 (GABA transporter 3): 63.1 µM; remaining GABA uptake [7]: 52%

Row | Structure (SMILES) | IC50 [2] | remaining GABA uptake [5] | remaining GABA uptake [6] | IC50 (GABA transporter 4) | other results
17 | COc1ccc(C(/C=C/CN2CCC[C@H](C(=O)O)C2)(c2ccc(OC)cc2)c2ccc(OC)cc2)cc1 | 39.8 µM |  |  |  | IC50 (GABA transporter 2): 38 µM
18 | CC(CC(=O)O)NCCOCCN1c2ccccc2Sc2ccccc21 (racemic) | 8.71 µM | 74% |  |  | IC50 (GABA transporter 3): 40.7 µM
19 | NCCC(=O)O [BETA-ALANINE] | 2820 µM |  |  | 34.7 µM | IC50 (GABA transporter 3): 21.9 µM; IC50 (GABA transporter 2): 331 µM
